Reference: ChEMBL document CHEMBL5705905, “Pharmacological targeting of kinases MST1 and MST2 augments tissue repair and regeneration” (Sci Transl Med, 2016)
The source made the active and inactive calls. The rule behind the calls is not given here.

Columns and labels:
[1] = target: Tyrosine-protein kinase Fer (Homo sapiens) (UniProt P16591); test: Inhibition of FER (unknown origin) assessed as remaining activity at 1 uM by Kinome scan method relative to control
[2] = target: Phosphatidylinositol 4-phosphate 5-kinase type-1 gamma (Homo sapiens, UniProt O60331); test: Binding affinity to PIP5K1C (unknown origin) assessed as dissociation constant
[3] = target: BDNF/NT-3 growth factors receptor (Homo sapiens) (UniProt Q16620); test: Inhibition of TRKB (unknown origin) assessed as remaining activity at 1 uM by Kinome scan method relative to control
Sequence of BDNF/NT-3 growth factors receptor (Homo sapiens) (Q16620 32-822 limits assumed): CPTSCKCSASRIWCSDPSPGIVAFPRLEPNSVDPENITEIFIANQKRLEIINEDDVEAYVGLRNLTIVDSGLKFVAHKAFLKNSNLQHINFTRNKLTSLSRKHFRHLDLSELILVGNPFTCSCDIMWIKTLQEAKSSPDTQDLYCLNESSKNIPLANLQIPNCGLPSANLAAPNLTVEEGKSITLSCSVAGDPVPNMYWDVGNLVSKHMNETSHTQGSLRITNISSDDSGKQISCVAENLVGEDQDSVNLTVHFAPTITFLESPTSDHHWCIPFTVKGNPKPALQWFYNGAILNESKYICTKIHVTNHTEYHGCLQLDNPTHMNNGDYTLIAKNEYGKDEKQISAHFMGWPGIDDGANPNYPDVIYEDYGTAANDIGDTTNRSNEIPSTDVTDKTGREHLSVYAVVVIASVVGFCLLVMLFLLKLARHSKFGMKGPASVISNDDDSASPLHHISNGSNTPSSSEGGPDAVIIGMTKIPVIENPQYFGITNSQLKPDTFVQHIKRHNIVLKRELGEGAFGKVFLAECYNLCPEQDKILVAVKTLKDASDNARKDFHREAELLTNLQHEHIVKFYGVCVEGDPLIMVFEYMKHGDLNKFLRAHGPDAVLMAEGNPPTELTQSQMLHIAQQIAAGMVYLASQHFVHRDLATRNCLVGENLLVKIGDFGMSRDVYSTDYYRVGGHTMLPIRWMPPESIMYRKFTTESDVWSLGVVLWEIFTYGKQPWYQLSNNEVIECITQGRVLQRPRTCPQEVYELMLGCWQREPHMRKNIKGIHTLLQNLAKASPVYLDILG

[4] = target: Non-receptor tyrosine-protein kinase TYK2 (Homo sapiens, UniProt P29597); test: Inhibition of TYK2 JH2 domain (unknown origin) assessed as remaining activity at 1 uM by Kinome scan method relative to control
[5] = target: Mitotic checkpoint serine/threonine-protein kinase BUB1 (Homo sapiens) (UniProt O43683); test: Inhibition of BUB1 (unknown origin) assessed as remaining activity at 1 uM by Kinome scan method relative to control
Procedure, shortened: (§1)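 KINOMEscan active-site-dependent competition-binding panel of 468 kinases, compound at 1 μM from a DMSO stock. Result reported as ctrl% = (test signal − positive control signal)/(negative control signal − positive control signal) × 100. The negative control is DMSO (100%) and the positive control is a control compound (0%). Lower ctrl% means tighter binding.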

[6] = target: MAP kinase-activated protein kinase 5 (Homo sapiens) (UniProt Q8IW41); test: Inhibition of MAPKAPK5 (unknown origin) assessed as remaining activity at 1 uM by Kinome scan method relative to control
Sequence of MAP kinase-activated protein kinase 5 (Homo sapiens) (Q8IW41 whole entry): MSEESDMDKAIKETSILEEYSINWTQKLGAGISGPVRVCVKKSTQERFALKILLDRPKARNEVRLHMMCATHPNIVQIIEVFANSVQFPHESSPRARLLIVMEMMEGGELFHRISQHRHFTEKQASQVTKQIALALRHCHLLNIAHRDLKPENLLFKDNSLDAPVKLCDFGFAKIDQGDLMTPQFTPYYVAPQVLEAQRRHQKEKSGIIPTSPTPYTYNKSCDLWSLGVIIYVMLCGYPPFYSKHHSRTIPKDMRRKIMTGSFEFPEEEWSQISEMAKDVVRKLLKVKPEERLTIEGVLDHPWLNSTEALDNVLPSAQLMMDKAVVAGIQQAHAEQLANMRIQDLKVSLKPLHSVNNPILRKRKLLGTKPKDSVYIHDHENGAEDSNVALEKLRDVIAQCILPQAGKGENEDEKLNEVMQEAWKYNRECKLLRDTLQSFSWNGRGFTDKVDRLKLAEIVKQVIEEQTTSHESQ

[7] = target: Mitogen-activated protein kinase kinase kinase 12 (Homo sapiens) (UniProt Q12852); test: Inhibition of DLK (unknown origin) assessed as remaining activity at 1 uM by Kinome scan method relative to control
Sequence of Mitogen-activated protein kinase kinase kinase 12 (Homo sapiens) (Q12852 whole entry): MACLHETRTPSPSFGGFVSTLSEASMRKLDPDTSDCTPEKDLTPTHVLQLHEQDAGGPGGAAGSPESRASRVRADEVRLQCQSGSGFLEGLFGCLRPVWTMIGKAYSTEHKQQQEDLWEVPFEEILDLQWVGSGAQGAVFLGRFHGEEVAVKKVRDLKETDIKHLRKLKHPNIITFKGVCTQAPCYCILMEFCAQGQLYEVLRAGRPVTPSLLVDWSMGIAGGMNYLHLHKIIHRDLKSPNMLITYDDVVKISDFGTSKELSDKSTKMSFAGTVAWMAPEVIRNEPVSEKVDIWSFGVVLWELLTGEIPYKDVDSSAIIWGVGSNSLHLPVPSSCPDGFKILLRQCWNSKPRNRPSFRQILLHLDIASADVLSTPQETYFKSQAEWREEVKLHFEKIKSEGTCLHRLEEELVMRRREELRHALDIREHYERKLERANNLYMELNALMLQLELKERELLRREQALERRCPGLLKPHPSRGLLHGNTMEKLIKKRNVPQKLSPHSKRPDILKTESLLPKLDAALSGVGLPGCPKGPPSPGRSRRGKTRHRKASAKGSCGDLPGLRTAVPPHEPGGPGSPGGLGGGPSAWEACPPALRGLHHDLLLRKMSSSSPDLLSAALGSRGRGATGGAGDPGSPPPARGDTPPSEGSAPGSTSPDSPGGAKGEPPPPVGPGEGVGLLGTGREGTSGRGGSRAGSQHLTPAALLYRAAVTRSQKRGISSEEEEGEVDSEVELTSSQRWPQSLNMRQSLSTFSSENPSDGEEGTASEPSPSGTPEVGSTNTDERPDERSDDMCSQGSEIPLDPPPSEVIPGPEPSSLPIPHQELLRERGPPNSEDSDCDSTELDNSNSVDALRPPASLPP

[8] = target: Tyrosine-protein kinase ABL1 (Homo sapiens) (UniProt P00519); test: Inhibition of ABL1 (unknown origin) assessed as remaining activity at 1 uM by Kinome scan method relative to control
Procedure, shortened: (§2)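 Active-site-dependent competition-binding (KINOMEscan) panel of 468 kinases, test compound at 1 μM (from a 10 mM DMSO stock). Read-out is ctrl% = (test signal − positive control signal)/(negative control signal − positive control signal) × 100. DMSO is the negative control (100%) and a control compound is the positive control (0%). Lower ctrl% means tighter binding.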

[9] = target: Protein kinase C iota type (Homo sapiens) (UniProt P41743); test: Inhibition of PRKCI (unknown origin) assessed as remaining activity at 1 uM by Kinome scan method relative to control
Sequence of Protein kinase C iota type (Homo sapiens) (P41743 whole entry): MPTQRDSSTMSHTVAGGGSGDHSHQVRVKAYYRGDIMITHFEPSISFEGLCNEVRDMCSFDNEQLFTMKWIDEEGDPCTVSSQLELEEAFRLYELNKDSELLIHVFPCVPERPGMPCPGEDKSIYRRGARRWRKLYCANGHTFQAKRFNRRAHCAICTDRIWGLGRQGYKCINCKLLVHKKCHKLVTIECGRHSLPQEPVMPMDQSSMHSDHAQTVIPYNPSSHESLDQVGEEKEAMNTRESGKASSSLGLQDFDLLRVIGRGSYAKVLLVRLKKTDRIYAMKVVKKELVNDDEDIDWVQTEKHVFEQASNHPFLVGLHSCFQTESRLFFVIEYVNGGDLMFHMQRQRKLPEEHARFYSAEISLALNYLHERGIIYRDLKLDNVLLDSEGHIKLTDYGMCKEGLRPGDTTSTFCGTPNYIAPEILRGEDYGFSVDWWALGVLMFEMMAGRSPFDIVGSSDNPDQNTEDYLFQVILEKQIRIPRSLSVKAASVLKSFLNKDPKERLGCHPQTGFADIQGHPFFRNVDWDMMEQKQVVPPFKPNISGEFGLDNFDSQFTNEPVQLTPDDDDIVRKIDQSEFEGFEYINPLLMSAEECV

[10] = target: Serine/threonine-protein kinase TAO1 (Homo sapiens, UniProt Q7L7X3); test: Binding affinity to TAOK1 (unknown origin) assessed as dissociation constant
[11] = target: RAC-alpha serine/threonine-protein kinase (Homo sapiens) (UniProt P31749); test: Inhibition of AKT1 (unknown origin) assessed as remaining activity at 1 uM by Kinome scan method relative to control; procedure, shortened: as §2
Sequence of RAC-alpha serine/threonine-protein kinase (Homo sapiens) (P31749 whole entry): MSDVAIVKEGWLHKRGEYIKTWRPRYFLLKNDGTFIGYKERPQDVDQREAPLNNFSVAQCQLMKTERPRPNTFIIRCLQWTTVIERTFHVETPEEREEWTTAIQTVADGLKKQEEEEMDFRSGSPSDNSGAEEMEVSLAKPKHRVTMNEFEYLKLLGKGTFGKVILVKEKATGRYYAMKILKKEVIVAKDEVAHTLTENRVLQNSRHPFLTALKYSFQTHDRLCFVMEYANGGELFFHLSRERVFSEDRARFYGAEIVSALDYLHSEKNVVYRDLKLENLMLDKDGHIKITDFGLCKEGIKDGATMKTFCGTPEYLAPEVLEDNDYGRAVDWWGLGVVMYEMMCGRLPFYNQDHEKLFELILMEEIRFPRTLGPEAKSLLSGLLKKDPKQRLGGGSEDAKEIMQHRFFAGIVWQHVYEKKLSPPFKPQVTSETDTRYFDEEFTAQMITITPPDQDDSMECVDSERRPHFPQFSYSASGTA

[12] = test system: Epidermal growth factor receptor (Homo sapiens), P00533 [T790M]; test: Inhibition of EGFR T790M mutant (unknown origin) assessed as remaining activity at 1 uM by Kinome scan method relative to control
[13] = test system: Receptor-type tyrosine-protein kinase FLT3 (Homo sapiens), P36888 [N841I]; test: Inhibition of FLT3 N841I mutant (unknown origin) assessed as remaining activity at 1 uM by Kinome scan method relative to control
[14] = test system: Epidermal growth factor receptor (Homo sapiens), P00533 [G719S]; test: Inhibition of EGFR G719S mutant (unknown origin) assessed as remaining activity at 1 uM by Kinome scan method relative to control
Mus musculus [15] = test: Protection against APAP induced liver injury in mouse assessed as decrease in ALT level at 1 mg/kg, ip administered at 2.5 hrs; assay type: functional, organism-based; conditions: Serum
[16] = target: RAF proto-oncogene serine/threonine-protein kinase (Homo sapiens) (UniProt P04049); test: Inhibition of RAF1 (unknown origin) assessed as remaining activity at 1 uM by Kinome scan method relative to control
[17] = target: 1-phosphatidylinositol 3-phosphate 5-kinase (Homo sapiens) (UniProt Q9Y2I7); test: Inhibition of PIKFYVE (unknown origin) assessed as remaining activity at 1 uM by Kinome scan method relative to control
[18] = Half life in male Sprague-Dawley rat at 10 mg/kg, po measured for 24 hrs by LC-MS/MS analysis; assay type: ADME, organism-based; conditions: in vivo
Procedure, shortened: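 Sprague-Dawley rats, single intravenous or oral dose. Parameters (half-life, AUC, bioavailability) reported in a supplementary table.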

[19] = target: T1, Mitogen-activated protein kinase kinase kinase 3 (Homo sapiens, UniProt Q99759); test: Inhibition of MAP3K3 (unknown origin) in presence of ATP by enzymatic assay
T1 sequence (Q99759 whole entry): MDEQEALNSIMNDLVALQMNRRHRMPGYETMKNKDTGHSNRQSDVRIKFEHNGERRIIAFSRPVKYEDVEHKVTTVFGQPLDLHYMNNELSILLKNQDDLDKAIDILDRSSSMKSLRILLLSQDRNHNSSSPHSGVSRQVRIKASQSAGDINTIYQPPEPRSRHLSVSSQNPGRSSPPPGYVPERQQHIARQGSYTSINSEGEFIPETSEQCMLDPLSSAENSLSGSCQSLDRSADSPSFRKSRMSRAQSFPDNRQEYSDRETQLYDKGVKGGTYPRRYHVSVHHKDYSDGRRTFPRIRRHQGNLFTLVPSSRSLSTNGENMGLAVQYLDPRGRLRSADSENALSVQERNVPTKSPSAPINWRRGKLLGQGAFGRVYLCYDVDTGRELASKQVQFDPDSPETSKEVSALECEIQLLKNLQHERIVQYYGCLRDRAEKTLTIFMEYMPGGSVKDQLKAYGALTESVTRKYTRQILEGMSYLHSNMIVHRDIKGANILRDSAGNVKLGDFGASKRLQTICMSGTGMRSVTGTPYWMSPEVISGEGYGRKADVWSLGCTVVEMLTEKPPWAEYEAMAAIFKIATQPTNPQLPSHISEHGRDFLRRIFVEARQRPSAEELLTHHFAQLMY

[20] = target: SRSF protein kinase 2 (Homo sapiens) (UniProt P78362); test: Inhibition of SRPK2 (unknown origin) assessed as remaining activity at 1 uM by Kinome scan method relative to control
[21] = target: Inhibitor of nuclear factor kappa-B kinase subunit beta (Homo sapiens) (UniProt O14920); test: Inhibition of IKK-beta (unknown origin) assessed as remaining activity at 1 uM by Kinome scan method relative to control
Sequence of Inhibitor of nuclear factor kappa-B kinase subunit beta (Homo sapiens) (O14920 whole entry): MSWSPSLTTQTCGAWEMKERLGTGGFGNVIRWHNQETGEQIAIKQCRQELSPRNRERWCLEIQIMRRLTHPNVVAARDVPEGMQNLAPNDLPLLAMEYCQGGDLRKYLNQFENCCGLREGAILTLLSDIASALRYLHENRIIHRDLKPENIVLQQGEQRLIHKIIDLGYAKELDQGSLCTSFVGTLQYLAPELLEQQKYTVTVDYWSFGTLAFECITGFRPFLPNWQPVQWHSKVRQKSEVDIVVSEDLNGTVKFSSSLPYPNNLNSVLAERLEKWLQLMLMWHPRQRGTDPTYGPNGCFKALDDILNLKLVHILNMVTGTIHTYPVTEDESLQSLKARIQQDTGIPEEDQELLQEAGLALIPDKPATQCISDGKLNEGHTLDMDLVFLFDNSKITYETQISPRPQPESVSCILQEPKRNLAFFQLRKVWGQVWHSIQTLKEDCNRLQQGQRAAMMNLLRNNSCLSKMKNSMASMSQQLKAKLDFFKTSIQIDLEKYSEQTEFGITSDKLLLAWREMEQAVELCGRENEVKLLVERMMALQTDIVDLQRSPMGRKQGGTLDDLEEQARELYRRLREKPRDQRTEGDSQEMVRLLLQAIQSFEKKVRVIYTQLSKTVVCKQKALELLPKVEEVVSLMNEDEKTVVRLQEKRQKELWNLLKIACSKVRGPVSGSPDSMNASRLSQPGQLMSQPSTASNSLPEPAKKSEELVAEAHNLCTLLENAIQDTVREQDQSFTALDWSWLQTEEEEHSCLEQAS

[22] = target: Tyrosine-protein kinase Lck (Homo sapiens) (UniProt P06239); test: Inhibition of LCK (unknown origin) assessed as remaining activity at 1 uM by Kinome scan method relative to control
[23] = target: Casein kinase I isoform epsilon (Homo sapiens) (UniProt P49674); test: Inhibition of CSNK1E (unknown origin) assessed as remaining activity at 1 uM by Kinome scan method relative to control
Sequence of Casein kinase I isoform epsilon (Homo sapiens) (P49674 whole entry, looked up, canonical isoform): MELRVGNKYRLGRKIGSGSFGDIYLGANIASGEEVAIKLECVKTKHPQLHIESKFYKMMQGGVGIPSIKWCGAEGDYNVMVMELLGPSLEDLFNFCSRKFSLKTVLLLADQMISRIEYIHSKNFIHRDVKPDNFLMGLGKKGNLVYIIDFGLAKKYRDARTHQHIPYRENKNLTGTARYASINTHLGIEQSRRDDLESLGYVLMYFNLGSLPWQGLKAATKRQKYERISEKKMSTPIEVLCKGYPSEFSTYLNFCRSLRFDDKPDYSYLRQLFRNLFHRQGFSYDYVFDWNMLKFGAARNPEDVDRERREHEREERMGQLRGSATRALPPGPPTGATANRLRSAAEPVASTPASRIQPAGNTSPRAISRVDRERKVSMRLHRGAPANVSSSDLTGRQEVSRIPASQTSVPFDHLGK
Procedure, shortened: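 Active-site-dependent competition-binding profiling (KINOMEscan) at 1 μM against a 468-kinase panel; compound supplied from a 10 mM DMSO stock. Read-out is ctrl% = (test signal − positive control signal)/(negative control signal − positive control signal) × 100. DMSO is the negative control (100%) and a control compound the positive control (0%). Lower ctrl% means tighter binding.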

[24] = Acute toxicity in wild-type mouse assessed as CK19-positive cells at 1 mg/kg,ip administrated daily for 2 months and after 2 weeks drug withdrawal by H and E staining based immunohistochemical analysis; assay type: organism-based; conditions: in vivo, 1460 h
Procedure, shortened: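 Wild-type mice dosed 1 mg/kg i.p. daily for 2 months (vehicle 0.1% citric acid aqueous solution with 20% Kolliphor HS 15), or dosed and then withdrawn 2 weeks. Liver sections given H&E and IHC for CK19 and BrdU; positive cells counted, n = 3; means ± SD, Student's t test.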

[25] = target: T1, Mitogen-activated protein kinase kinase kinase 3; test: Binding affinity to MAP3K3 (unknown origin) assessed as dissociation constant
[26] = target: BMP-2-inducible protein kinase (Homo sapiens) (UniProt Q9NSY1); test: Inhibition of BIKE (unknown origin) assessed as remaining activity at 1 uM by Kinome scan method relative to control; procedure, shortened: as §1
Mus musculus [27] = test: In vivo inhibition of MST1/2 in wild-type Mst1fl/fl Mst2fl/fl mouse assessed as decrease in MOB1 phosphorylation level at 1 mg/kg, ip administrated daily for 7 days by immunoblot analysis; assay type: functional, organism-based; conditions: Liver, time 7.0 day

Which Activity [1] does the source give for CN1C(=O)c2sccc2N(C)c2nc(Nc3ccc(S(N)(=O)=O)cc3)ncc21 here?
Its Activity is 100%.

What about the Kd [2] of the same compound?
Its Kd is 77 nM.

And the Activity [3]?
The Activity was 35%.

And the Activity [4]?
The Activity was 71%.

And the Activity [5]?
The Activity was 95%.

What about the Activity [6] of the same compound?
Its Activity is 91%.

What about the Activity [7] of the same compound?
Its Activity is 85%.

What about the Activity [8] of the same compound?
Its Activity is 21%.

What about the Activity [9] of the same compound?
Its Activity is 94%.

What about the Kd [10] of the same compound?
The Kd was 180 nM.

And the Activity [11]?
The Activity was 100%.

And the Activity [12]?
Its Activity is 92%.

And the Activity [13]?
The Activity was 39%.

What about the Activity [14] of the same compound?
Its Activity is 78%.

What about the Activity (Mus musculus [15]) of the same compound?
The Activity was “Active”.

What about the Activity [16] of the same compound?
The Activity was 80%.

What about the Activity [17] of the same compound?
Its Activity is 64%.

And the half-life [18]?
Its half-life is 5.18 h.

What about the IC50 [19] of the same compound?
The IC50 was 38.4 nM.

And the Activity [20]?
The Activity was 93%.

And the Activity [21]?
The Activity was 100%.

And the Activity [22]?
Its Activity is 100%.

And the Activity [23]?
The Activity was 92%.

And the Activity [24]?
The Activity was “Non-Toxic”.

And the Kd [25]?
Its Kd is 27 nM.

What about the Activity [26] of the same compound?
Its Activity is 95%.

And the inhibition (Mus musculus [27])?
Its inhibition is “Active”.
